PAFAH2 FP inh: inhibitors of human PAFAH2. Q99487. recombinant PAFAH2, FP-rhodamine activity probe, fluorescence polarization. inhibition, % at 3.39 µM. actives 0.99% (n = 340,000);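 active = inhibition above the mean over all tested compounds plus 3 SD, cut at about 30% in these data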;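 note: inhibitors block probe labeling of enzyme so polarization drops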
pPAFAH inh: inhibitors of human plasma PAF acetylhydrolase (pPAFAH); Q13093; recombinant pPAFAH, FP-rhodamine probe fluorescence polarization; inhibition, % at 3.39 µM; actives 1.5% (n = 330,000);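 active = inhibition above the mean inhibition across the screen plus 3 SD, cut at about 25% in these data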;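 note: inhibitors block binding of the rhodamine activity-based probe so polarization drops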
mABHD4 FP: inhibitors of mouse ABHD4. Q8VD66. purified mABHD4, FP-Rh probe fluorescence polarization. inhibition, % at 8.92 µM. actives 0.54% (n = 370,000);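 active = inhibition exceeding the mean over every tested compound plus 3 SD, cut at about 30% in these data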
Target sequence (Q8VD66 whole entry, looked up): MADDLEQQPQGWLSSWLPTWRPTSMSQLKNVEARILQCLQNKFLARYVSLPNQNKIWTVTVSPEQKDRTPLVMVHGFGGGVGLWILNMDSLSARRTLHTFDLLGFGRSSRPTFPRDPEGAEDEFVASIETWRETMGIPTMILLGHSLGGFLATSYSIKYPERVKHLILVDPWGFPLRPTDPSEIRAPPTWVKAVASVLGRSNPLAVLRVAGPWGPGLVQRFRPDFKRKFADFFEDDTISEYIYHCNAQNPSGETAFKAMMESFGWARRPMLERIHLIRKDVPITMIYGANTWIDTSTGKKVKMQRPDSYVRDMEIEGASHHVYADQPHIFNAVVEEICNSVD
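system = mouse ABHD4 enzyme, wild type | medium = HEPES pH 7.0, NaCl, Pluronic buffer | also added = FP-Rh probe | incubation = Enzyme–compound pre-incubation 45 min, then probe 60 min, both 25 °C | technique = fluorescence polarization, excitation 525 nm, emission 598 nm, BODIPY TMR filters | controls = S159A mutant high control, sample median low control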
PAFAH1B3 inh: PAFAH1B3 (human) inhibition | actives 0.28% (n = 340,000) | AID 492972 | inhibition, % at 3.39 µM | recombinant PAFAH1B3, FP-rhodamine probe, fluorescence polarization;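 active = inhibition above the screen-wide average of all tested compounds plus 3 SD, cut at about 25% in these data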
HTRA1 inhibitor: inhibitors of human serine peptidase HTRA1 | Q92743 | recombinant HTRA1, FP-rhodamine activity-based probe, fluorescence polarization | inhibition, % at 5.96 µM | actives 0.5% (n = 340,000); in the data active = inhibition above about 36%
PAFAH1B2 inh: inhibitors of human PAFAH1B2. inhibition, % at 3.39 µM. P68402. AID 492953. recombinant PAFAH1B2, FP-rhodamine activity probe, fluorescence polarization. actives 1.2% (n = 340,000);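 active = inhibition above the mean of all tested compounds plus 3 SD, cut at about 24% in these data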
PAFAH1B3 conf FP: PAFAH1B3 (human) inhibition, confirmed; actives 30% (n = 390); inhibition, % at 3.39 µM; recombinant PAFAH1B3, FP-Rh activity-based probe, fluorescence polarization; AID 493032; shares compounds with PAFAH1B3 inh;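 active = average inhibition over triplicate runs above the hit cutoff set in the earlier primary screen, cut at about 25% in these data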
Hits are given with their value; n = inactive; x = no result shown. Most compounds without a hit are left out; they make up all but 2.8% or so of the library.

SMILES	PAFAH2 FP inh	pPAFAH inh	mABHD4 FP	PAFAH1B3 inh	HTRA1 inhibitor	PAFAH1B2 inh	PAFAH1B3 conf FP
CC(CCc1ccccc1)NC(=O)COC(=O)c1ccccc1Br (stereo unspecified)	n	n	n	n	n	n	x
COc1cc2sc3cc(NCCCN4CCOCC4)ccc3c(=O)c2cc1OC	n	n	n	28	n	n	n
CCn1c(SCC(=O)N/N=C/c2cccc(Oc3ccccc3)c2)nnc1-c1ccccc1	x	x	n	x	x	x	x
CC(=O)/C(=C/Nc1ccc(Oc2ccccc2)cc1)c1ccccc1	n	n	n	n	n	n	x
COc1cc(NCc2ccccc2)c2ncn(C(C)C)c2c1	n	n	n	n	n	n	x
CCOc1ccc(NC(N)=O)cc1	n	n	n	n	n	n	x
COc1cccc(/C=N/NC(=O)c2ccc([N+](=O)[O-])cc2Cl)c1O	n	n	n	27	n	n	n
Cc1cc(C(=O)NN)c2cc(Br)ccc2n1	n	n	n	n	n	n	x
CC1(NC(=O)c2cc(Cl)nc3ccccc23)CCS(=O)(=O)C1 (stereo unspecified)	n	n	n	35	n	n	n
C=CC(=O)N=c1sc2ccccc2n1-c1ccccc1	n	n	n	55	n	n	47
CCCCC(=O)c1c(O)c2ccccc2oc1=O	n	n	n	n	n	n	x
N#CCC[C@H]1CC[C@]2(CCCN(C(=O)c3ccco3)C2)O1	x	x	n	x	x	x	x
COc1cc(/C=C2/C(=O)CNC2=O)ccc1O	n	n	n	n	n	n	x
COc1cccc(NC(=O)n2ccc3ccc(-c4ccc5ccn(C(=O)Nc6cccc(OC)c6)c5c4)cc32)c1	x	x	n	x	x	x	x
COc1ccc(-c2n[nH]c(=S)n2-c2ccc(C)cc2C)cc1	n	n	n	n	n	n	x
COc1ccc(OCC(=O)OCC(=O)NCC2CCCCC2)cc1	n	n	n	n	n	n	x
Cc1ccc(NS(=O)(=O)c2ccc3c(c2)oc(=O)n3C)cc1	n	x	n	n	n	n	x
CC(=O)N(/N=C1\Sc2ccccc2C1=O)c1ccccc1C	n	n	n	41	n	n	54
CC(=O)N(/N=C1\Sc2ccccc2C1=O)c1ccccc1	n	x	n	44	n	n	62
Cc1[nH][nH]c(=O)c1C(c1ccc(-c2cccc(Cl)c2)o1)c1c(C)[nH][nH]c1=O	n	n	x	46	n	n	n
O=C(CNS(=O)(=O)c1cccc2ccccc12)N1CCN(c2ncccn2)CC1	x	x	n	x	x	x	x
O=C1c2cccc3c([N+](=O)[O-])ccc(c23)C(=O)N1Cc1cccnc1	n	x	n	47	n	n	48
Oc1ccccc1/C=N/n1c(COc2ccccc2)n[nH]c1=S	n	n	n	43	n	n	n
COC(=O)[C@]12CCCCC=C1N(Cc1ccc(OC)cc1)C(=O)[C@@H]2CC(=O)N1CCC(c2ccccc2)CC1	x	x	n	x	x	x	x
O=C(O)c1cccc(NC2=C(n3nnc4ccccc43)C(=O)c3ccccc3C2=O)c1	n	n	n	29	n	n	n
SMILES	PAFAH2 FP inh	pPAFAH inh	mABHD4 FP	PAFAH1B3 inh	HTRA1 inhibitor	PAFAH1B2 inh	PAFAH1B3 conf FP
COc1ccc(/C=C2\C(=O)NC(=O)c3ccccc32)cc1OC	n	x	n	40	n	n	n
O=c1oc2cc(O)ccc2cc1-c1nc2c(s1)CCc1ccccc1-2	n	n	n	33	n	n	n
CC(=O)c1cc(-c2cccc(C#N)c2)c(=O)n2c1CCC2	x	x	n	x	x	x	x
O=C(O)c1ccc(NC2=C(N3CCOCC3)C(=O)c3ccccc3C2=O)cc1	n	n	n	27	n	n	n
Nc1c(O)cccc1C(=O)O	n	n	n	30	n	n	n
C=CCN(CC#Cc1ccccc1)Cc1ccc(OC)cc1OC	x	x	n	x	x	x	x
COc1cc(NCCCNC(C)C)c2nccc(C)c2c1	n	x	n	40	n	n	n
CCOc1ccc(N(CC(=O)Nc2c(C)n(C)n(-c3ccccc3)c2=O)S(=O)(=O)c2ccc(C)c(C)c2)cc1	x	x	n	x	x	x	x
COc1cc(NC(=O)c2cc(-c3ccccc3)nc3c2cnn3C(C)C)cc(OC)c1OC	n	n	x	26	n	n	n

Assay outcomes (PubChem BioAssay)
